Reference: ChEMBL document CHEMBL1144244, “Synthesis and biological activity of enantiomeric pairs of 5-[(E)-cycloalk-2-enylidenemethyl]thiolactomycin congeners” (Bioorg Med Chem Lett, 2008)
Values after ≈ are worked out from the molar mass of the structure shown.

Key:
Staphylococcus aureus = assay: Antibacterial activity against Staphylococcus aureus Smith by agar dilution method; format: functional
Summary of the method: (§1)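 MICs determined by agar dilution following CLSI guideline M7-A6 (2003).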

[1] = Inhibition of fatty acid synthase type 1 in human HepG2 cells assessed as [1-14C]acetate incorporation into cellular fatty acid; format: cell-based
Haemophilus influenzae = assay: Antibacterial activity against Haemophilus influenzae IID983 by agar dilution method; format: functional; summary of the method: as §1
Moraxella catarrhalis = assay: Antibacterial activity against Moraxella catarrhalis ATCC 25238 by agar dilution method; format: functional; summary of the method: as §1

SMILES	MIC (Staphylococcus aureus) [µg/mL]	IC50 [1] [µg/mL]	MIC (Haemophilus influenzae) [µg/mL]	MIC (Moraxella catarrhalis) [µg/mL]
CC1=C(O)[C@@](C)(/C=C2/C=C\CCCCC2)SC1=O	> 128	0.0418 (≈ 0.158 µM)	> 128	64 (≈ 242 µM)
C=C1C(=O)OC(CCCCCCCC)C1C(=O)O (stereo unspecified)		0.0074 (≈ 0.0291 µM)		
C=C/C(C)=C/[C@]1(C)SC(=O)C(C)=C1O	> 128	0.0437 (≈ 0.208 µM)		> 128
CC1=C(O)[C@@](C)(/C=C2/C=CCCC2)SC1=O	> 64	> 0.08	> 64	> 64
O=C(O)c1cn(C2CC2)c2cc(N3CCNCC3)c(F)cc2c1=O [CIPROFLOXACIN]	0.063 (≈ 0.19 µM)		0.008 (≈ 0.0241 µM)	0.031 (≈ 0.0936 µM)
C=C/C(C)=C/[C@@]1(C)SC(=O)C(C)=C1O [THIOLACTOMYCIN]	128 (≈ 609 µM)	> 0.08	2 (≈ 9.51 µM)	0.25 (≈ 1.19 µM)
CC1=C(O)[C@](C)(/C=C2/C=CCCC2)SC1=O	> 64	> 0.08	> 64	> 64
CC1=C(O)[C@](C)(/C=C2/C=C\CCCCC2)SC1=O	> 128	0.0116 (≈ 0.0439 µM)	> 128	64 (≈ 242 µM)
CC1=C(O)[C@](C)(/C=C2/C=CCCCC2)SC1=O	> 64	0.0149 (≈ 0.0595 µM)	> 64	> 64
CC1=C(O)[C@@](C)(/C=C2/C=CCCCC2)SC1=O	> 64	0.0254 (≈ 0.101 µM)	> 64	> 64

Second part, the compound after the results:

MIC (Staphylococcus aureus) [µg/mL]	IC50 [1] [µg/mL]	MIC (Haemophilus influenzae) [µg/mL]	MIC (Moraxella catarrhalis) [µg/mL]	SMILES
> 128	> 0.08	32 (≈ 163 µM)	16 (≈ 81.5 µM)	C=C/C(C)=C/[C@@]1(C)SC(=O)C=C1O
> 64	0.057 (≈ 0.256 µM)	> 64	> 64	C[C@]1(/C=C2/C=CCCC2)SC(=O)C=C1O
> 64	0.0133 (≈ 0.0563 µM)	> 64	> 64	C[C@]1(/C=C2/C=CCCCC2)SC(=O)C=C1O
> 128	0.0195 (≈ 0.0779 µM)	> 128	128 (≈ 511 µM)	C[C@]1(/C=C2/C=C\CCCCC2)SC(=O)C=C1O
> 128	0.019 (≈ 0.0968 µM)		> 128	C=C/C(C)=C/[C@]1(C)SC(=O)C=C1O
> 128	0.0246 (≈ 0.0983 µM)	> 128	64 (≈ 256 µM)	C[C@@]1(/C=C2/C=C\CCCCC2)SC(=O)C=C1O
> 64	0.0226 (≈ 0.0956 µM)	> 64	> 64	C[C@@]1(/C=C2/C=CCCCC2)SC(=O)C=C1O
> 64	0.0189 (≈ 0.085 µM)	> 64	> 64	C[C@@]1(/C=C2/C=CCCC2)SC(=O)C=C1O
